Published values collected from several papers.
Compare with care: the assays were run in different laboratories.
Target: Serine/threonine-protein kinase OSR1 (OXSR1, Homo sapiens, UniProt O95747)

CC1CCCN1c1nccc(-c2cnn3ncccc23)n1 (stereo not shown) has a remaining binding of 100% (binding; 1 µM).
The remaining binding of O=C(NCCCN1CCOCC1)c1ccc(Nc2nccc(-c3cc4ccccc4s3)n2)cc1 is reported as 77% (binding; competition with immobilised ligand; 1 µM).
The remaining binding of N[C@@H]1CCN(c2nccc(-c3cnn4ncccc34)n2)C1 is reported as 100% (binding; 1 µM).
For CS(=O)(=O)c1cc(C2(NC(=O)c3cncc4c3cnn4-c3ccc(F)cc3)CC2)ccn1, the remaining binding was 85% (cell-free assay; competition with immobilised ligand; 1 µM).
C=CC(=O)N1CCC(C(=O)NCC(=O)N2CCN(c3nc(-c4cnc(N)nc4C(F)F)nc(N4CCOCC4)n3)CC2)CC1 gave a remaining binding of 100% (binding; competition with immobilised ligand; 1 µM).
The remaining binding of CNC(=O)[C@@H]1CC[C@@H](n2c(-c3ccc4cnccc4c3)nc3ccc(C(=O)NCc4cccc(C(N)=O)c4)cc32)C1 is reported as 100% (binding; competition with immobilised ligand; 1 µM).
The remaining binding of O=C(c1ccc(Nc2ncc(Cl)c(-c3ccc(Cl)s3)n2)cc1)N1CCC(N2CCCC2)CC1 is reported as 87% (binding; competition with immobilised ligand; 1 µM).
The remaining binding of c1cnn2ncc(-c3ccnc(N4CCC45COC5)n3)c2c1 is reported as 62% (binding; 1 µM).
For CO[C@H]1CC[C@H](CNc2ccc(S(=O)(=O)NC(=O)c3ccc(N4CCN(CC5=C(c6ccc(Cl)cc6)CC(C)(C)CC5)CC4)cc3Oc3cnc4[nH]ccc4c3)cc2[N+](=O)[O-])CC1, the remaining binding was 76% (cell-free assay; competition with immobilised ligand; 1 µM).
The remaining binding of COc1ncc2cc3ccccc3nc2c1C#N is reported as 100% (cell-free assay; competition with immobilised ligand; 5 µM).
Cc1cc(C)c(-n2ccn3nc(-c4cccnc4)cc23)cc1NC(=O)c1cc(C#N)cc(S(F)(F)(F)(F)F)c1 has a remaining binding of 87% (cell-free assay; competition with immobilised ligand; 0.1 µM).
With CN(CCCC(F)(F)F)c1nccc(-c2cnn3ncccc23)n1 the remaining binding was 100% (binding; 1 µM).
The remaining binding of C[C@@H]1CN(c2cc(-c3nn(C)c4ccc(OC5(C)CC5)cc34)ncn2)C[C@H](C)O1 is reported as 93% (cell-free assay; competition with immobilised ligand; 1 µM).
With C[C@@H]1CCN(c2nccc(-c3cnn4ncccc34)n2)C1 the remaining binding was 75% (binding; 1 µM).
With NS(=O)(=O)c1cc(NC(=O)Cc2ccccc2)ccc1Oc1cccc(Cl)c1 the remaining binding was 78% (cell-free assay; competition with immobilised ligand; 1 µM).
c1cncc(-c2cccc(Nc3nccc(NC4CCCCC4)n3)c2)c1 has a remaining binding of 100% (binding; competition with immobilised ligand; 10 µM).
The remaining binding of O=C(Nc1c[nH]nc1C(=O)NC1CCNCC1)c1cc(F)cc(F)c1 is reported as 100% (binding; competition with immobilised ligand; 1 µM).
Cc1cnn2ncc(-c3ccnc(N(C)C)n3)c2c1 gave a remaining binding of 84% (binding; 1 µM).
The remaining binding of O=C(Nc1cccnn1)N1CCC(=Cc2cccc(Oc3ccc(C(F)(F)F)cn3)c2)CC1 is reported as 100% (cell-free assay; competition with immobilised ligand; 1 µM).
For Nc1ncc2c(n1)-c1c([nH]c3ccc(C#CC4CC4)cc13)CCCC2, the remaining binding was 86% (binding; competition with immobilised ligand; 1 µM).
For C[C@H](c1ccc(F)cc1)N(Cc1cccc(C(=O)O)c1)C(=O)c1cnc2ccccc2c1, the remaining binding was 100% (cell-free assay; competition with immobilised ligand; 1 µM).
O=C(c1ccc(Nc2ncc(Cl)c(-c3cc4ccccc4s3)n2)cc1)N1CCC(N2CCCC2)CC1 has a remaining binding of 74% (binding; competition with immobilised ligand; 1 µM).
